From PMC11168086 (RSC Advances, 2024) come the findings set out here.

≈ marks a conversion by molar mass, not a printed value.

In series [1] the test system is HeLa (cervical cancers) cells. In words: MTT antiproliferative assay, HeLa. Format: cell-based, human. The conditions noted are these: for IC50: Homo sapiens, 72 h. A digest of the protocol:
(§1)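 Cells from ECACC were grown in MEM with 10% FBS, non-essential amino acids and penicillin-streptomycin, at 37 °C and 5% CO2. Cells were seeded at 5000 per well, left overnight, then exposed to test compound 72 h. MTT was added for 4 h, and formazan was dissolved in DMSO (60 min, 37 °C) and read at 545 nm. Compounds giving >50% inhibition at 10 μM were rerun over 0.1–30 μM for IC50. Two independent experiments used five wells each, with cisplatin as positive control.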

The test system of series [2] is MCF7 (breast cancer) cells. In words: MTT antiproliferative assay, MCF7. Format: cell-based, human. Particulars: for IC50: Homo sapiens, MCF7, 72 h, MCF-7, MTT, 72 h; for Lipophilic efficiency (LipE = pIC50 – logP): MCF-7. The procedure, abridged: as §1
A general note: Tetrazolium assays rely on reduction of a dye to a coloured formazan, in cell work by metabolically active cells.

Series [3] deals with MDA-MB-231 (breast cancer) cells. In words: MTT antiproliferative assay, MDA-MB-231. Format: cell-based, human. The conditions noted are these: for IC50: Homo sapiens, MDA-MB-231, 72 h, MDA-MB-231, MTT, 72 h; for Lipophilic efficiency (LipE = pIC50 – logP): MDA-MB-231. A digest of the protocol: as §1
The test system of series [4] is A2780 (ovarian cancer) cells. In words: MTT antiproliferative assay, A2780. Particulars: for Lipophilic efficiency (LipE = pIC50 – logP): A2780; for IC50: Homo sapiens, A2780, 72 h. It counts as cell-based, human. A digest of the protocol:
as §1

A short description of series [5]: Kinetic aqueous solubility. The conditions noted are these: PBS buffer, pH 7.4, aqueous buffer, kinetic from dmso stock. Format: physicochemical. A digest of the protocol: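 10 mM DMSO stocks were diluted into PBS pH 7.4 to a 500 μM target and shaken 2 h at room temperature. Samples were vacuum-filtered, diluted with acetonitrile to prevent precipitation, and scanned by UV-vis over 250–500 nm. Concentration was derived from a 3-point calibration at each compound's λmax.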

The nature of series [6]: Intestinal-specific PAMPA. Format: in vitro ADME. The conditions noted are these: pH 6.5. The procedure, abridged: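 Donor solutions at nominal 500 μM came from 10 mM DMSO stocks diluted in phosphate donor buffer, pH 6.5. The acceptor buffer held 5% DMSO. The membrane was phosphatidylcholine plus cholesterol in chloroform/dodecane/hexane (5:25:70 v/v). Plates were incubated 4 h at 37 °C, covered. Acceptor UV-vis absorbance was read over 250–500 nm. Pa was calculated by the Wohnsland–Faller equation from acceptor versus equilibrium absorbance at λmax.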
A general note: The PAMPA barrier holds no transporters, so it reflects passive diffusion.

As a reminder, the IC50 is the midpoint of a concentration-inhibition curve. What is called solubility (kinetic) is the concentration staying in solution when a stock, usually in DMSO, is diluted into the medium. The Papp is a coefficient for how fast a substance crosses the barrier. Read a high Papp as ready permeation. On to `C[C@@H]1CC[C@@H]([C@@](O)(CNCc2ccccc2)COCc2ccc(F)cc2)[C@H](OCc2ccc(F)cc2)C1` [Compound 44b], for which the “Lipophilic efficiency (LipE = pIC50 – logP)” value is −1.12 in series [1], −0.63 in series [2], −1.08 in series [3] and −0.97 in series [4]. Moreover, the IC50 stood at 3000 nM in series [1], 960 nM in series [2], 2700 nM in series [3] and 2100 nM in series [4]. Moreover, the kinetic solubility at 2 h in series [5] stood at 97 ± 2.8 µM (≈ 49.4 µg/mL). In series [6], this compound gave a Papp at 4 h, 500 μM of 23.2 ± 2.7 ×10⁻⁶ cm/s.
For the compound `C[C@@H]1CC[C@@H]([C@](C)(O)CNCc2cccc(F)c2)[C@H](OCc2ccccc2)C1` [Compound 8a], the “Lipophilic efficiency (LipE = pIC50 – logP)” value in series [1] is given as 0.00; in series [2], 0.17; in series [3], −0.28; in series [4], −0.25. The IC50 in series [1] was 5200 nM; in series [2], 3500 nM; in series [3], 9900 nM; in series [4], 9300 nM. In addition, in series [5], the kinetic solubility at 2 h is 31.8 ± 1 µM (≈ 12.3 µg/mL). The compound also came in with a Papp at 4 h, 500 μM in series [6] of 9.8 ± 1.2 ×10⁻⁶ cm/s.
As for `C[C@@H]1CC[C@@H]([C@](O)(CNCc2ccccc2)COCc2ccc(F)cc2)[C@H](OCc2ccc(F)cc2)C1` [Compound 44a], the “Lipophilic efficiency (LipE = pIC50 – logP)” value in series [1] is −0.78; in series [2] it was −0.59; in series [3], −0.81; in series [4] it was −1.00. The IC50 was determined as 1300 nM in series [1], 880 nM in series [2], 1500 nM in series [3] and 2200 nM in series [4]. The kinetic solubility at 2 h in series [5] was 163 ± 1.6 µM (≈ 83.1 µg/mL). The apparent permeability (Papp) at 4 h, 500 μM in series [6] is 28.8 ± 2.9 ×10⁻⁶ cm/s.
